PP5 inh = PP5 phosphatase inhibitors, primary screen, biochemical, fluorescence. Serine/threonine-protein phosphatase 5 (Homo sapiens), P53041. purified PP5c, OMFP substrate fluorescence. inhibition, % at 6.7 µM. 0.18% of 320,000 active;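 active = inhibition above the campaign's mean inhibition across all tested compounds plus 3 SD, cut at about 9.5% in these data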;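 note: 0% = DMSO only and 100% = 100 µM cantharidin control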
CTSL1 counter = Fasciola hepatica cathepsin L1 inhibitors, primary screen, counter-screen for PFM18AAP inhibitor project, biochemical, QFRET, fluorogenic peptide substrate; recombinant F. hepatica cathepsin L1, Z-Leu-Arg-MCA fluorescence; inhibition, % at 5.96 µM; 0.49% of 300,000 active;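 active = inhibition above the mean of all tested compounds plus 3 SD, set per screening campaign, cut at about 17% in these data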;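 note: 0% = plate median of test compound wells and 100% = 1 µM Z-Phe-Ala-diazomethylketone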
UCH37 inh = inhibitors of human UCH37 deubiquitinase, primary screen, biochemical, Ub-AMC cleavage, fluorescence | Ubiquitin carboxyl-terminal hydrolase isozyme L5 (Homo sapiens), Q9Y5K5 | purified proteasome/UCH37 | inhibition, % (concentration not given with the values) | 0.33% of 330,000 active;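 active = mean inhibition over replicate wells above about 20%, limit read from the data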;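 note: 0% = compound-free wells with enzyme and 100% = wells lacking proteasome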
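Test system – human UCH37 enzyme supplied as purified proteasome complex · Incubation – 30 min preincubation with enzyme, 25 min cleavage at room temperature · Detection – AMC fluorescence from Ub-AMC cleavage, excitation 355 nm, emission 460 nm · Benchmarks – no-proteasome wells (full inhibition) and compound-free wells (no inhibition)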
PP1 counter = PP1-alpha phosphatase inhibitors, primary screen, counter-screen for PP5 inhibitor project, biochemical, fluorescence, OMFP substrate, single point. Serine/threonine-protein phosphatase PP1-alpha catalytic subunit (Homo sapiens), P62136. purified PP1alpha. inhibition, % at 6.7 µM. 0.9% of 320,000 active. AID 2235, 2010;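 active = inhibition above the mean inhibition of all tested compounds plus 3 SD, computed separately for each screening campaign, cut at about 15% in these data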
UBC13 inh = UBC13 polyubiquitin chain formation inhibitors, primary screen, biochemical, TR-FRET, uHTS. Ubiquitin-conjugating enzyme E2 N (Homo sapiens), P61088. inhibition, % at 20 µM. 0.47% of 330,000 active; in the data active = inhibition above about 45%, passing the limit was not always enough
PREPL inhibitor = PREPL enzyme inhibitors, primary screen, biochemical, fluorescence polarization | 0.68% of 320,000 active | Prolyl endopeptidase-like (Homo sapiens), Q4J6C6 | recombinant PREPL, fluorescence polarization activity-based probe | AID 2751, 2010 | inhibition, % at 5.96 µM; in the data active = inhibition above about 43%;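 note: 0% = enzyme with DMSO and 100% = wells lacking enzyme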
Target sequence (Q4J6C6 whole entry, looked up): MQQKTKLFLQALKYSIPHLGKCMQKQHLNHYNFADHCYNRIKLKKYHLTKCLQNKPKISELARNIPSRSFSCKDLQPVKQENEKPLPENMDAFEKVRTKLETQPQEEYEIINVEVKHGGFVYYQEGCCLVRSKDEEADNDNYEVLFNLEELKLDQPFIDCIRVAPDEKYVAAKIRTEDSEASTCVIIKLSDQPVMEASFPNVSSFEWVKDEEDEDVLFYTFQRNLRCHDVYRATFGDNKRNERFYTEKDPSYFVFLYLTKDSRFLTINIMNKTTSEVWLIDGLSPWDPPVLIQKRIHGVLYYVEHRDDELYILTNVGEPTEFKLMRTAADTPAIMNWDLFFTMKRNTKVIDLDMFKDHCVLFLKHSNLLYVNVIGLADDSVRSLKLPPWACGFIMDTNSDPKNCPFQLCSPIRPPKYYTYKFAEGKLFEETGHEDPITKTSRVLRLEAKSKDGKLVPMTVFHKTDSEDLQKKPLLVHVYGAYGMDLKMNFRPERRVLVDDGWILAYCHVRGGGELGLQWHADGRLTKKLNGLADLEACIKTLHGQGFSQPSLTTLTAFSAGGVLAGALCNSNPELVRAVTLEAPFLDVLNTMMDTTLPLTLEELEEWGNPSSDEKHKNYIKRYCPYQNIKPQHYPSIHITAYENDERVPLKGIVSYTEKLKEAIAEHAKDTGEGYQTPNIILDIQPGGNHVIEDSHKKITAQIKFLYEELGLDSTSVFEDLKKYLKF
PP1 confirm = PP1 phosphatase inhibitors, confirmation, biochemical, fluorescence, OMFP substrate, triplicate. shares compounds with PP1 counter. purified PP1alpha. inhibition, % at 6.7 µM. 52% of 1,900 active. AID 2358, 2010;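 active = mean PP1 inhibition above a set limit taken from the earlier primary screen, cut at about 15% in these data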
PP5 inh counter = PP5 phosphatase inhibition by PP1 hits, confirmation, counter-screen for PP1 inhibitor project, biochemical, fluorescence, triplicate; AID 2360, 2010; shares compounds with PP1 counter; 4% of 1,900 active; purified PP5c, OMFP fluorescence; inhibition, % at 6.7 µM;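 active = mean PP5 inhibition over triplicate wells above about 9.5% taken from the earlier PP1 screen, limit read from the data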
* = called active by the depositor; . = no result given. Compounds with a hit are over-represented: about 2.3% of the library has one in this group of screens.

SMILES | PP5 inh | CTSL1 counter | UCH37 inh | PP1 counter | UBC13 inh | PREPL inhibitor | PP1 confirm | PP5 inh counter
O=C(CSc1ccc(-c2ccncc2)nn1)c1ccccc1 | 1.7 | 0.1 | 6.0 | 21.0* | -14.1 | -7.3 | -4.1 | -6.7
COc1ccccc1CNC(=O)CCc1nc2ccccc2c(=O)[nH]1 | -2.2 | 2.4 | -0.6 | -1.8 | 4.7 | -3.5 | . | .
CCOC(=O)Cc1cc(=O)n2[nH]c(C)c(-c3ccc(Cl)cc3)c2n1 | 3.2 | 4.0 | -33.6 | 24.8* | -6.4 | 0.8 | 18.2* | -5.1
O=C(NN=C/C(Cl)=C/c1ccc([N+](=O)[O-])cc1)C(=O)Nc1ccc(C(=O)O)cc1 | . | . | 17.5 | . | . | . | . | .
N#CC1=C(N)NC(SCC(=O)O)=C(C#N)C12CCCC2 | -1.6 | 3.3 | 7.2 | -4.9 | -13.9 | 13.3 | . | .
Cc1c(CC(=O)O)c(=O)oc2c(C)c(OCc3c(F)cccc3Cl)ccc12 | . | . | -185.5 | . | 3.1 | . | . | .
CSCCC(NC(=O)COc1ccccc1)C(=O)OCC(=O)c1ccccc1 (stereo not given) | -0.3 | -13.1 | 1.4 | 60.5* | -3.5 | -4.2 | -2.4 | -3.4
COc1cc(C=NNC(=O)CC23CC4CC(CC(C4)C2)C3)cc(Br)c1OCC(=O)N(C)C | . | . | 3.4 | . | . | . | . | .
Oc1c(C(c2ccc(Cl)cc2)N2CCCC2)cc(Cl)c2cccnc12 (stereo not given) | 5.4 | 3.7 | -0.6 | 24.6* | 15.5 | 12.2 | 22.4* | -1.5
CC[n+]1ccc(/C=C/c2ccc(N(C)C)cc2)c2ccccc21 | . | . | 13.0 | . | . | . | . | .
CC(C)c1cc(C(=O)NN=Cc2cccnc2)n[nH]1 | . | . | 2.2 | . | . | . | . | .
Cc1ccc(C)c(CN2C(=O)C3CCCN3c3ccc(S(=O)(=O)N4CCOCC4)cc32)c1 (stereo not given) | 2.8 | 3.7 | . | 22.1* | -10.8 | -22.2 | 22.2* | -0.3
CCCCN(CC)S(=O)(=O)c1ccc(C(=O)Nc2nnc(-c3ccccc3Cl)o2)cc1 | 0.0 | 2.3 | -0.5 | 8.4 | -24.1 | 3.8 | . | .
O=C(O)c1cc(-c2ccc(N3CCOCC3)cc2)nn1-c1ccc(F)cc1 | 2.4 | 2.3 | 1.9 | 41.7* | 1.1 | -0.6 | 31.4* | -3.6
Cc1cc(/C=C\c2ccc3cc(N(C)C)ccc3[n+]2C)c(C)n1-c1ccccc1 | 6.0 | 7.5 | 9.1 | 34.1* | -285.0 | -21.0 | 8.0 | 3.9
Cc1ccc2[nH]c3nc(NN=Cc4cccc(O)c4)nnc3c2c1 | . | . | 7.6 | . | . | . | . | .
CCn1c(SCC(=O)NN=Cc2cccs2)nc2ccccc21 | . | . | 2.8 | . | . | . | . | .
C=C(C)C1CC=C(C)C(=NNC(=O)C2CC2c2ccccc2)C1 (stereo not given) | . | . | 2.6 | . | . | . | . | .
CC(=NNC(=O)Cc1cccs1)c1ccco1 | . | . | 6.6 | . | . | . | . | .
C#CCn1c(=NC(=O)c2ccccc2[N+](=O)[O-])sc2cc(S(C)(=O)=O)ccc21 | 1.3 | 2.9 | . | -3.3 | -12.4 | -7.1 | . | .
Cc1cc(C)c2c(N)c(-c3nnc(SCc4ccc(Cl)cc4)n3C)sc2n1 | -0.1 | 0.9 | -268.2 | -3.4 | 9.5 | 20.2 | . | .
O=C(COC(=O)CCc1c[nH]c2ccccc12)Nc1ccc([N+](=O)[O-])cc1 | 3.8 | -24.2 | 2.1 | -1.6 | 1.9 | 33.6 | . | .
CCOC(=O)c1c(C)[nH]c(C(=O)OC/C(O)=C(\C#N)c2nc3ccccc3[nH]2)c1C | 0.4 | -1.8 | . | 19.7* | -15.3 | 2.2 | 9.7 | 1.4
NC(=O)c1ccc(C=NO)nc1 | . | . | 3.9 | . | . | . | . | .
CNc1cc(CSC)nc(SCc2ccc(Cl)c(Cl)c2)n1 | 6.1 | -2.7 | 2.6 | 25.4* | 7.7 | 1.2 | 10.1 | 3.5
SMILES | PP5 inh | CTSL1 counter | UCH37 inh | PP1 counter | UBC13 inh | PREPL inhibitor | PP1 confirm | PP5 inh counter
O=C(COc1ccc(Br)cc1)NN=C1SCC(=O)N1Cc1ccccc1 | . | . | 1.1 | . | . | . | . | .
CCOc1cc(C=NNC(=O)CSc2nncn2C)ccc1OC(=O)c1ccc(Cl)cc1 | . | . | 6.8 | . | . | . | . | .
CCOc1cc(C=N/N=C2/NC(=O)C(CC(=O)O)S2)ccc1OS(=O)(=O)c1ccc(C)cc1 (stereo not given) | . | . | 14.7 | . | . | . | . | .
Cc1ccc(C(c2cc(Cl)c3cccnc3c2O)N2CCN(C)CC2)cc1 (stereo not given) | 4.8 | -2.4 | . | 26.9* | 8.2 | 9.9 | 11.4 | -2.8
CCCCc1ccc(-c2nc(NC(=O)C3C4CCC(O4)C3C(=O)O)sc2C)cc1 (stereo not given) | 75.2* | 1.2 | . | 74.9* | -4.0 | -1.2 | 34.8* | 40.3*
COc1ccc(CNn2c(-c3cccc(C)c3)nc3ccccc3c2=O)cc1OC | 3.1 | -0.4 | 0.3 | -4.2 | -7.3 | 7.0 | . | .
CNC(=O)/C(C#N)=C/c1ccc(-c2ccc(Cl)cc2)o1 | 4.3 | 0.1 | 1.3 | 20.1* | -0.8 | -12.0 | 15.8* | -3.4
Oc1c(C(c2ccccn2)N2CCC(Cc3ccccc3)CC2)cc(Cl)c2cccnc12 (stereo not given) | 4.6 | 2.6 | -2.1 | 73.5* | -20.6 | 23.9 | 20.3* | 1.6
CC(=NNC(=O)c1ccc(F)cc1)c1cccc(NC(=O)c2ccco2)c1 | . | . | 5.5 | . | . | . | . | .
CCOC(=O)c1c(NC(=O)CSc2nnc3c(n2)[nH]c2ccccc23)sc2c1CCN(C)C2 | 0.1 | 0.0 | 3.2 | 18.0* | -11.1 | -7.1 | 11.3 | -1.5
O=C(O)c1nc(-c2ccccc2)n(-c2ccc(Cl)cc2)n1 | -1.0 | 2.5 | -0.2 | 18.1* | -4.2 | 9.4 | 18.1* | -6.4
Cc1ccc(NC(=O)CN(C)C(=O)c2cc(-c3ccco3)nc3ccccc23)cc1 | 1.1 | 5.2 | -266.7 | 28.5* | 2.0 | 16.1 | 0.2 | -0.8
CN(C(=O)CCCN1C(=O)c2cccc3cccc(c23)C1=O)c1ccccc1 | 1.4 | 0.7 | -1.2 | -0.4 | -22.2 | 10.1 | . | .
COc1ccc(NS(=O)(=O)c2ccc3c(c2)[C@H]2C=CC[C@H]2[C@@H](c2ccc(C(=O)O)cc2)N3)cc1 | 2.9 | 7.3 | . | 18.8* | -3.4 | 33.3 | 5.6 | -1.8
O=C(CSCC(=O)N1CCN(c2ccccc2)CC1)Nc1nc(-c2ccc(Cl)s2)cs1 | 4.1 | 1.8 | 2.5 | 26.7* | -7.9 | 19.3 | 4.6 | 0.4
Clc1ccc(C(Cn2ccnc2)OCc2c(Cl)cccc2Cl)c(Cl)c1 (stereo not given) | 5.1 | -0.5 | 0.1 | 25.6* | 41.9 | -13.5 | 18.4* | -2.9
